A selection: hits, their analogues and other compounds. The true share with any hit is near 2.9%.
FGF22 binding = FGF22 (human) thermal shift binding; Q9HCT0; activity (Tm shift, normalised), % at 9.99 µM; recombinant FGF22 thermal shift, SYPRO orange fluorescence; percent of sucrose octasulfate shift, DMSO zero; 340,000 compounds, 1.5% hits;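 active = mean Tm shift, scaled 0 neutral to 100 positive control, at about 1.3% or above, every replicate too, limit read from the data; inconclusive = no clear call, values can overlap the other calls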
Target sequence (Q9HCT0 whole entry, looked up): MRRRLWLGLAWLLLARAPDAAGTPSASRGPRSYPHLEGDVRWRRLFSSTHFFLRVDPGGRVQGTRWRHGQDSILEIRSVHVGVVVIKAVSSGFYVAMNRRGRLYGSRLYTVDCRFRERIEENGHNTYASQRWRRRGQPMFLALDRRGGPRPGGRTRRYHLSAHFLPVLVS
Cneo AK release = causes C. neoformans cell lysis; 360,000 compounds, 0.2% hits; AID 651654; adenylate kinase release luminescence, 4 h; normalised: neutral wells 0, clomiphene wells 100; lysis activity, % at 15 µM;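 active = mean lysis activity across replicates of at least 80%, whatever share of replicates individually reach that level; inactive = mean lysis activity below 80%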
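Test system: log-phase Cryptococcus neoformans yeast cells; Quantity: yeast cell density of 5 × 10^6 cells/mL; Buffer or medium: YPD; Doses: single compound concentration per well; Timing: 4 h at 37 °C static, read 1 h later; Measured by: AK luminescence; Read-out basis: lysis from increased AK signal; Control set: Clomiphene as positive control.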
PglD inh = inhibitors of Campylobacter jejuni PglD acetyltransferase; purified PglD enzyme, DTNB colorimetric CoA detection; inhibition, % at 12.5 µM; 360,000 compounds, 0.098% hits; in the data active = inhibition above about 16%, passing the limit was not always enough; inconclusive = no clear call, values can overlap the other calls
rRNA inh HTS = selective bacterial rRNA inhibition in E. coli; E. coli WT GFP vs humanized-ribosome RFP mutants, fluorescence, 24 h; active compounds read low; DMSO median 0, no signal -100; GFP signal change (wild-type ribosome), % (no concentration beside the values); 350,000 compounds, 1.6% hits; AID 720706;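 active = significant combined selectivity score with lowered wild-type GFP, culture density cut under 30%, mutant RFP and density less affected; inactive = any of these conditions unmet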
PGC1a acetyl inh = lowers PGC1a acetylation signal in U2OS cells. AlphaScreen anti-acetyl-lysine; with virally co-expressed GCN5 acetyltransferase. inhibition, % at 15.6 µM. 350,000 compounds, 0.17% hits. AID 651687;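 active = every replicate shows inhibition of at least 40%; inconclusive = mean inhibition at least 40% but some replicate below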
Vif inh = HIV Vif inhibition | AID 602346 | HEK293T cells, Vif self-association by quenched fluorescence, imaging, 24 h | inhibition, % at 7.49 µM | 340,000 compounds, 0.35% hits; in the data active = inhibition above about 50%, passing the limit was not always enough; inconclusive = no clear call, values can overlap the other calls; inactive = below about 31%
Numbers stand for hits; - = inactive; ? = inconclusive; . = not tested or not shown; + = active, no number.

SMILES	FGF22 binding	Cneo AK release	PglD inh	rRNA inh HTS	PGC1a acetyl inh	Vif inh
CCOc1cc(/C=C(\C#N)C(=O)Nc2cccc(C(=O)O)c2)cc(Br)c1OC(=O)c1ccc(OC)cc1	-	-	-	-33	-	-
Cc1ccc(Nc2nc(Cl)nc3ncn(C)c23)c(C)c1	-	-	-	-36.0	-	-
CN(C)CC(=O)Nc1ccc2c(c1)[C@@H]1C[C@H](CC(=O)NCCc3ccccc3)O[C@@H](CO)[C@@H]1O2	-	-	-	-	-	.
O=C(c1ccco1)N1CCN(c2ncnc3c2[nH]c2ccc(Br)cc23)CC1	.	-	-	.	-	-
O=S(=O)(NC1CCCC1)c1ccc(S(=O)(=O)N(Cc2cccs2)CC2CCCO2)cc1 (configuration not stated)	-	-	-	-30	-	-
CC(C)Cc1ccc(C(C)C(=O)Nc2ccc(O)cc2)cc1 (configuration not stated)	-	-	-	-	.	-
CCCCC(=O)Nc1nnc(CCOC)s1	42.9	.	.	-	-	-
COC(=O)c1ccc2nc(-c3ccc4c(c3)OCO4)cn2c1	-	-	-	-	-	-
Cc1ccc(CN2CCC(c3cc(-c4ccc(Cl)cc4)n[nH]3)CC2)cc1	-	.	.	-	.	-
O=C(C[C@H]1CC[C@@H](NC(=O)Nc2ccc(C(F)(F)F)cc2)[C@@H](CO)O1)NCCN1CCCC1	-	-	-	-	-	.
CCCNC(=O)N(C)C[C@@H]1Oc2cc(C#Cc3ccccn3)ccc2S(=O)(=O)N([C@@H](C)CO)C[C@@H]1C	-	-	-	-	-	.
Cc1ccc(S(=O)(=O)Nc2cccc3c2O[C@@H](CN(C)Cc2ccc(Oc4ccccc4)cc2)[C@@H](C)CN([C@@H](C)CO)C3=O)cc1	.	-	-	-	-	.
COCC(=O)N1CC(=O)N2[C@H](CO)[C@@H](c3ccc(C#Cc4cccc(OC)c4)cc3)[C@@H]2C1	.	.	.	-	-	.
Cc1ccc(C(=O)NC(C#N)=C(Cl)Cl)cc1	-	.	.	-27.1	.	.
S=C(c1c[nH]c2ccccc12)N1CCCC1	-	-	-	-	-	-
CN(C)/C=C(\C=O)c1ncc(C(F)(F)F)cc1Cl	43	.	.	-	.	-
Cc1cc(-c2cc(C(=O)O)c3ccccc3n2)c(C)s1	44	.	.	-	-	-
Cn1cc(CNC(=O)c2cc(COc3ccc4c(c3)CCCC4)on2)cn1	-	-	-	-32	-	-
CS(=O)(=O)N(C(=O)NC(=O)NC12CC3CC(CC(C3)C1)C2)C1CCCCC1	44	.	.	-	-	-
Cc1c(NC(=O)c2ccc(Cl)c([N+](=O)[O-])c2)cccc1-n1cnnn1	-	-	-	-	-	56
COc1cccc(N/C(N)=N/c2nc(C)cc(=O)[nH]2)c1	.	-	-	.	.	-
COc1ccccc1/C=C1/SC(=S)N(C(C)C(=O)NC2C=CS(=O)(=O)C2)C1=O (configuration not stated)	-	-	-	-	-	55
CCc1ccc(NC(=S)N(Cc2ccccc2)Cc2ccccn2)cc1	44	-	-	-	-	-
Cc1ccc(SCCNC(=O)/C=C/c2ccccc2Cl)cc1	-	-	-	-24	-	-
C[C@H](CO)N1C[C@H](C)[C@@H](CN(C)C(=O)C2CCC2)Oc2cc(-c3ccncc3)ccc2S1(=O)=O	.	.	.	-	-	.
SMILES	FGF22 binding	Cneo AK release	PglD inh	rRNA inh HTS	PGC1a acetyl inh	Vif inh
Cc1cccc(OCc2nnc(SC(C)C(=O)O)n2Cc2ccccc2)c1 (configuration not stated)	43.3	-	-	-	-	-
C[C@@H]1CN([C@H](C)CO)C(=O)c2cccc(NC(=O)Nc3ccc4c(c3)OCO4)c2O[C@@H]1CN(C)Cc1ccc(-c2ccccc2)cc1	-	-	-	-	-	.
COc1ccc(CC(NC(C)=O)C(=O)NC2CCN(C(=O)c3ccccc3F)CC2)cc1 (configuration not stated)	-	-	-	-	-	70
S=C(N/N=C/c1ccccc1Cl)Nc1ccccc1	.	-	-	.	-	-
CN1CCN(C(=O)CCN2C(=O)/C(=C\c3ccc(F)cc3)SC2=S)CC1	-	-	-	-	-	-
N#Cc1ccc(C(=O)N2CCC3CC2c2cc(-c4ccc(F)cc4)ccc23)cc1 (configuration not stated)	-	-	-	-26	-	-
COc1ccc(NC(=O)N(C)C[C@H]2OCCCC[C@@H](C)Oc3ccc(NC(=O)c4ccccc4)cc3C(=O)N([C@H](C)CO)C[C@H]2C)cc1	-	83	-	-	-	.
COC(c1ccccc1)c1nnc(CCC(=O)N2CCCCCCC2)o1 (configuration not stated)	44	-	-	-	-	-
O=C(O)c1cccc([N+](=O)[O-])c1C(=O)Nc1nc2ccccc2s1	43	.	.	-	-	-
CC(C(=O)NC1C=CS(=O)(=O)C1)N1C(=O)/C(=C\c2ccccc2)SC1=S (configuration not stated)	-	-	-	-16	.	-
CO[C@@H]1CN(C)C(=O)c2ccc(NC(C)=O)cc2OC[C@@H](C)N(CC2CCCCC2)C[C@H]1C	.	.	.	-	.	.
Cc1ncc(/C=C2\C(=O)Nc3ccccc32)[nH]1	-	.	.	-19	.	.
O=C(CSc1nc2[nH]ncc2c(=O)n1-c1ccccc1Cl)N1CCCC1	-	.	.	-	-	-
CCCNC(=O)CCCCn1c(=S)[nH]c2c([nH]c3ccc(OC)cc32)c1=O	42.9	.	.	-	-	-
C[C@H]1CN([C@@H](C)CO)C(=O)c2cccc(NS(C)(=O)=O)c2O[C@H]1CN(C)C(=O)Nc1cccc2ccccc12	-	-	-	-	-	.
CC1Oc2ccccc2N(CC(=O)NCc2ccc3c(c2)OCO3)C1=O (configuration not stated)	43	.	.	-	.	-
Cc1cc2nc(SCC(=O)Nc3ccccc3C(=O)O)[nH]c2cc1C	2.2	.	.	-	.	-
O=C(C[C@@H]1CC[C@H](NC(=O)C2CCC2)[C@@H](CO)O1)NC1CCC1	-	-	-	-	-	.
Cc1ccc(S(=O)(=O)Nc2ccc3c(c2)CC(=O)N([C@@H](C)CO)C[C@@H](C)[C@H](CN(C)Cc2ccc(Cl)c(Cl)c2)O3)cc1	-	-	-	-	-	.
Cc1cc(Oc2ccccc2)nc(-c2ccccc2O)n1	.	-	-	.	-	-
O=C(N[C@H]1CC[C@H](CCn2cc(-c3ccccn3)nn2)O[C@H]1CO)c1ccncc1	-	-	-	-	-	.
COc1ccc(OCc2cc(C(=O)N3CCN(C4CCCC4)CC3)no2)c(Cl)c1	-	-	-	-29	.	-
COc1ccccc1/C=C/C(=O)c1ccc(Cl)cc1	.	.	.	.	-	.

Compound activity as filed in PubChem BioAssay.
